Assay outcomes: PubChem, Broad Institute
A1 apoptosis 2 – A1 inhibition read as caspase activation; 24,000 tested, under 10 active; MEF A1-2A-BIM cells, caspase-Glo luminescence, 3 h; percent of clofoctol response, DMSO zero; caspase activation, % (no concentration beside the values); in the data active means caspase activation above about 5.9%
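system = A1-2A-BIM-expressing MEF cells | quantity = 2500 MEF cells/well | dosing = 50 nL compound per well, pinned | schedule = overnight cell settling, then 3 h compound exposure, 37 °C | signal = luminescence from DEVD-luciferin Caspase-Glo reagent, 1:1 in 50 mM HEPES, 1 h RT | read-out = Caspase-3/7 activation, seen as rise in luminescence signal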
T cruzi HTS – intracellular Trypanosoma cruzi inhibition; intracellular Trypanosoma cruzi in host cells, plate reader; 22,000 tested, 4.9% active; activity score (inhibition), % at 5.01 µM; AID 651903; in the data active means activity score above about 55%;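 further: parasites and compound incubated about four days before reading; 0% = median of neutral control wells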
INS-1E rescue – INS-1E beta cell protection from cytokine death; INS-1E cytokine-induced death, ATP luminescence, 48 h; normalised: neutral wells 0, positive control 100; protection from cytokine-induced ATP loss, % at 10 µM; 20,000 tested, 0.1% active; AID 488910;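 active means mean replicate protection from cytokine-induced ATP loss at least 50% and at least 75% of replicates each reaching 50%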
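assay system = INS-1E rat insulinoma cells | amount = 8000 cells per well | medium = phenol-red-free RPMI with 5% fetal bovine serum | doses = one compound concentration, pin transfer | timing = 48 h cytokine plus compound treatment, 10 min reagent incubation | also added = IL-1β, TNF-α and IFN-γ cytokine mix | signal = CellTiter-Glo luminescence measuring cellular ATP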
The depositor's hits bear a star; x = not tested or not shown. The entries come from a sample that favours hits as a whole.

SMILES	A1 apoptosis 2	T cruzi HTS	INS-1E rescue
C[C@@H]1CCCCO[C@H](CN(C)S(=O)(=O)c2ccccc2)[C@@H](C)CN([C@H](C)CO)C(=O)c2cc(NC(=O)Nc3ccc(C(F)(F)F)cc3)ccc2O1	0	64*	-18
O=C(CCCCCCC(=O)N/N=C/c1ccccc1)NO	0	x	x
C[C@@H]1CN([C@H](C)CO)C(=O)c2cccc(NC(=O)C3CCCCC3)c2O[C@H]1CN(C)Cc1ccc(Oc2ccccc2)cc1	-1	69*	-27
C[C@@H]1CN([C@H](C)CO)C(=O)Cc2cc(NC(=O)C3CC3)ccc2O[C@H]1CN(C)Cc1ccc(C(=O)Nc2ccccc2N)cc1	x	19	-2
C[C@H]1CN([C@@H](C)CO)C(=O)c2cccc(NC(=O)c3nc4ccccc4s3)c2O[C@H]1CN(C)C(=O)Nc1ccc(C(F)(F)F)cc1	0	79*	-73
C[C@H]1CN([C@@H](C)CO)C(=O)c2cc(NC(=O)Nc3cccc4ccccc34)ccc2O[C@@H]1CN(C)Cc1ccc(Cl)c(Cl)c1	0	65*	-35
[N-]=[N+]=Nc1ccccc1C[C@]1(C(=O)NCCN2CCOCC2)N=C(c2ccc(OCCCO)cc2)O[C@H]1c1ccccc1	0	x	x
C[C@H]1CN([C@@H](C)CO)C(=O)c2cccc(N(C)C)c2O[C@@H]1CN(C)Cc1ccccc1	-1	-12	1
C[C@H](CO)N1C[C@H](C)[C@H](CN(C)CC2CCCCC2)Oc2ccc(NC(=O)Nc3ccc4c(c3)OCO4)cc2CC1=O	0	2	4
C[C@H](CO)N1C[C@H](C)[C@@H](CN(C)C(=O)Nc2ccc(C(F)(F)F)cc2)Oc2c(NC(=O)Nc3cccc4ccccc34)cccc2C1=O	1	52	-34
C[C@@H]1CN([C@@H](C)CO)C(=O)c2cccc(NC(=O)C3CCCCC3)c2O[C@@H]1CN(C)Cc1ccc(C(=O)Nc2ccccc2N)cc1	x	61*	47
C[C@@H]1CN([C@@H](C)CO)C(=O)Cc2cc(NC(=O)Nc3ccc(C(F)(F)F)cc3)ccc2O[C@@H]1CN(C)S(=O)(=O)c1ccccc1	x	75*	-11
C[C@@H]1CN([C@H](C)CO)C(=O)c2cccc(NC(=O)c3ccncc3)c2O[C@@H]1CN(C)Cc1ccccc1	2	-12	0
C[C@H]1CN([C@@H](C)CO)C(=O)Cc2cc(NC(=O)C3CCCCC3)ccc2O[C@@H]1CN(C)Cc1ccc(Oc2ccccc2)cc1	x	59*	-29
Cc1ccc(S(=O)(=O)N(C)C[C@@H]2Oc3ccc(NC(=O)Nc4cccc5ccccc45)cc3CC(=O)N([C@@H](C)CO)C[C@@H]2C)cc1	x	-6	-15
O=C(CCCCCC(=O)Nc1ccccc1O)N/N=C/c1cccc(C(=O)O)c1	1	-4	-15
C[C@H](CO)N1C[C@H](C)[C@H](CN(C)S(C)(=O)=O)Oc2ncc(-c3cc4ccccc4o3)cc2C1=O	x	14	x
C[C@H](CO)N1C[C@H](C)[C@@H](CN(C)S(=O)(=O)c2ccccc2)Oc2c(NC(=O)Nc3ccccc3)cccc2C1=O	-1	61*	-4
COc1ccc(CN(C)C[C@@H]2Oc3ccc(NC(=O)Nc4ccc(C(F)(F)F)cc4)cc3CC(=O)N([C@H](C)CO)C[C@H]2C)cc1	0	-8	-8
CCCCN(CCCC)c1ccc(/C=N/NC(=O)CCCCCCC(=O)Nc2ccccc2O)cc1	x	17	-11
C[C@@H]1CN([C@H](C)CO)C(=O)c2cccc(NC(=O)c3nc4ccccc4s3)c2O[C@@H]1CN(C)Cc1ccc(C(=O)Nc2ccccc2N)cc1	0	x	x
O=C(CCCCCC(=O)Nc1ccccc1O)N/N=C/c1ccc2c(c1)CCO2	-1	3	-5
COc1ccc(NC(=O)Nc2ccc3c(c2)CC(=O)N([C@H](C)CO)C[C@@H](C)[C@H](CN(C)Cc2ccc(Oc4ccccc4)cc2)O3)cc1	x	10	-25
O=C1O[C@@H](c2ccccc2)[C@@H](c2ccccc2)N2[C@@H](c3ccccc3OCCO)[C@]3(C(=O)Nc4ccccc43)[C@@H](C(=O)Nc3nc4ccccc4s3)[C@H]12	-1	x	x
O=C1N(Cc2ccccc2)Cc2ccccc2C[C@@]12N=C(c1ccc(OCCCO)cc1)O[C@H]2c1ccccc1	0	x	x
C[C@H](CO)N1C[C@H](C)[C@H](CN(C)Cc2ccc(-c3ccccc3)cc2)Oc2c(NC(=O)c3ccncc3)cccc2C1=O	-1	68*	-12
C[C@@H]1CCCCO[C@@H](CN(C)Cc2ccc(Cl)c(Cl)c2)[C@@H](C)CN([C@H](C)CO)C(=O)c2cc(NC(=O)c3ccccc3)ccc2O1	-1	65*	-43
